The results in this text go back to ChEMBL document CHEMBL1629457 (J Med Chem, 2010).

The nature of series [1]: Half life in […] by LC/MS and RP-HPLC method. The class given is ADME, cell-free, Serum. The settings on record: human. The procedure, abridged: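 Human plasma pre-warmed 30 min at 37 °C. Peptide (0.3 mM stock in 0.1 M phosphate, pH 7.2) added at 50 μL per 300 μL plasma, then incubated at 37 °C. Samples taken at 1, 2, 3, 4, 12, 24 and 48 h and quenched in ACN/NaCl/TFA extraction buffer. Analysed by RP-HPLC and LC-MS. Half-life from a one-phase decay fit, n = 3-6.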

The target in series [2] is T1, Oxytocin receptor (Homo sapiens, UniProt P30559).
T1 sequence (P30559 whole entry): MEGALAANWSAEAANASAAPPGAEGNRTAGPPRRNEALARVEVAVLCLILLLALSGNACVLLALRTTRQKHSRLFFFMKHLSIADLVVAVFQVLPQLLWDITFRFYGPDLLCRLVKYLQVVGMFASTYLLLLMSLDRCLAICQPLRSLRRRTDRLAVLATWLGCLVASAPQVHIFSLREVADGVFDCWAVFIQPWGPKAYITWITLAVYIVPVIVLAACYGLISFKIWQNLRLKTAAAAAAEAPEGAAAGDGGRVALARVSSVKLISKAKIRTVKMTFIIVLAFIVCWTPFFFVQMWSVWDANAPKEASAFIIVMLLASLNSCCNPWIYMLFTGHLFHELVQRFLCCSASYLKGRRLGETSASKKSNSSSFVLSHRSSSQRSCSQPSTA
As to the kind of experiment: Activity at oxytocin receptor expressed in COS1 cells assessed as IP-one generation by HTRF assay. The class given is cell-based, COS-1. The procedure, abridged: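 Human OTR transiently transfected into COS-1 cells (Lipofectamine2000, DNA ratio 2); assayed 48 h post-transfection. Cells stimulated with increasing compound concentrations in HEPES buffer containing 50 mM LiCl, pH 7.4, 1 h at 37 °C, 5% CO2. Lysed with HTRF reagents (Eu cryptate anti-IP-one antibody, d2-IP-one), 1 h room temperature. Read 665/590 nm after 340 nm excitation. EC50; triplicates, n = 3-6.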

Series [3] addresses T1, Oxytocin receptor. As to the kind of experiment: Displacement of [3H]OT from oxytocin receptor expressed in COS1 cells. The class given is cell-based, COS-1. The procedure, abridged:
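Membranes from COS-1 cells transiently transfected with OTR, harvested 48 h post-transfection; 5 μg protein per well. Incubated with 2 nM [3H]OT and competitor (10 pM to 10 μM) on scintillation proximity beads in buffer with 0.1% BSA. Shaken 1 h at room temperature, then scintillation counted.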
For orientation: Loss of bound radioactivity is the signal in a displacement assay; it reports binding, not function.

Each structure is given as a SMILES string. pEC50, pKi: −log10 of the molar value. Bridge positions count the residues as written; N and C are the ends. Peptide text beside a SMILES is read from it.

One may read the half-life as the time in which the quantity being followed falls by half. Higher therefore signals slow decline. One may read the pEC50 as the negative decadic logarithm of the EC50, by convention in mol/L. As usually defined, the pKi is the negative decadic logarithm of the Ki, by convention in mol/L. High values mean a small Ki, low ones a large Ki. For the compound `CC[C@H](C)[C@@H]1NC(=O)[C@H](Cc2ccc(O)cc2)NC(=O)[C@@H](N)C[Te][Te]C[C@@H](C(=O)N2CCC[C@H]2C(=O)N[C@@H](CC(C)C)NCC(N)=O)NC(=O)[C@H](CC(N)=O)NC(=O)[C@H](CCC(N)=O)NC1=O`, in series [1], the half-life is 24.2 h. For the same compound, the negative logarithm of the EC50 (pEC50) on Oxytocin receptor [2] was 7.56. At Oxytocin receptor [3], this compound showed a negative-log Ki (pKi) of 8.12.

As for `CC[C@H](C)[C@@H]1NC(=O)[C@H](Cc2ccc(O)cc2)NC(=O)[C@@H]2CSSC[C@H](NC(=O)[C@H](CC(N)=O)NC(=O)[C@H](CCC(N)=O)NC1=O)C(=O)N1CCC[C@H]1C(=O)N[C@@H](CC(C)C)C(=O)NCC(=O)N[C@@H](C)C(=O)NCC(=O)N[C@@H](C)C(=O)NCC(=O)N[C@@H](C)C(=O)NCC(=O)N2` (cyclo(AGAGAGCYIQNCPLG); disulfide 7-12), the half-life in series [1] was more than 48 h. Further, at Oxytocin receptor [2], the negative logarithm of the EC50 (pEC50) was less than 4.00. Moreover, the negative logarithm of the Ki (pKi) at Oxytocin receptor [3] is less than 4.00.

The compound `NC(=O)CC[C@@H]1NC(=O)[C@H](Cc2ccccc2)NC(=O)[C@H](Cc2ccc(O)cc2)NC(=O)[C@@H](N)CSSC[C@@H](C(=O)N2CCC[C@H]2C(=O)N[C@@H](CCCN=C(N)N)C(=O)NCC(N)=O)NC(=O)[C@H](CC(N)=O)NC1=O` [VASOPRESSIN] showed a half-life in series [1] of 1.7 h.

Consider `CC[C@H](C)[C@@H]1NC(=O)[C@H](Cc2ccc(O)cc2)NC(=O)[C@@H]2CSSC[C@H](NC(=O)[C@H](CC(N)=O)NC(=O)[C@H](CCC(N)=O)NC1=O)C(=O)N1CCC[C@H]1C(=O)N[C@@H](CC(C)C)C(=O)NCC(=O)N2`, for which the half-life in series [1] was more than 48 h. For the same compound, the negative logarithm of the EC50 (pEC50) on Oxytocin receptor [2] was less than 4.00. For the same compound, the pKi at Oxytocin receptor [3] was 5.85.

Take `CC[C@H](C)[C@@H]1NC(=O)[C@H](Cc2ccc(O)cc2)NC(=O)[C@@H](N)CSSC[C@@H](C(=O)N2CCC[C@H]2C(=O)N[C@@H](CC(C)C)C(=O)NCC(N)=O)NC(=O)[C@H](CC(N)=O)NC(=O)[C@H](CCC(N)=O)NC1=O` [OXYTOCIN]: the half-life in series [1] was 11.6 h.

For the compound `CC[C@H](C)[C@@H]1NC(=O)[C@H](Cc2ccc(O)cc2)NC(=O)[C@@H](N)CS[Se]C[C@@H](C(=O)N2CCC[C@H]2C(=O)N[C@@H](CC(C)C)NCC(N)=O)NC(=O)[C@H](CC(N)=O)NC(=O)[C@H](CCC(N)=O)NC1=O`, on Oxytocin receptor [2], the pEC50 is 6.81. This compound also showed a negative-log Ki (pKi) at Oxytocin receptor [3] of 9.14.

Compound `CC[C@@H](C)[C@H]1NC(=O)[C@@H](CCC(N)=O)NC(=O)[C@@H](CC(N)=O)NC(=O)[C@H](NC(=O)[C@H]2CCCN2C(=O)[C@@H](CC(C)C)NC(=O)CN)CSSC[C@H](C(=O)O)NC(=O)[C@@H](Cc2ccc(O)cc2)NC1=O` gave a half-life in series [1] of 5.5 h. Besides, the negative logarithm of the EC50 (pEC50) at Oxytocin receptor [2] is less than 4.00. At Oxytocin receptor [3], this compound gave a pKi of less than 4.00.
